For one series, the system named is UACC-62. As to the kind of experiment: Antiproliferative activity against human UACC62 cells assessed as cell growth inhibition after 48 hrs by sulforhodamine B assay. It counts as functional. Conditions: UACC-62, 48 h. The method, boiled down:
(§1)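 Human tumour lines and HaCaT normal keratinocytes in 96-well plates, exposed to compound in DMSO/RPMI (final DMSO 0.2%) for 48 h at 37 °C, 5% CO2. Cells were fixed with 50% trichloroacetic acid at time zero and after treatment. Protein was stained with sulforhodamine B and read at 540 nm. TGI (total growth inhibition) was derived by non-linear regression from triplicate runs.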

The subject of the next series is U-251. Put plainly: Antiproliferative activity against human U251 cells assessed as cell growth inhibition after 48 hrs by sulforhodamine B assay. The series is classed as functional. The note with it: U-251, 48 h. Summed up: as §1
(In general: The SRB assay estimates cell density from bound dye.)

The test system of another series is MCF7. Put plainly: Antiproliferative activity against human MCF7 cells assessed as cell growth inhibition after 48 hrs by sulforhodamine B assay. The note with it: MCF7, 48 h. It counts as functional. Summed up:
as §1

The next series deals with NCI/ADR-RES. Put plainly: Antiproliferative activity against human NCI/ADR-RES cells assessed as cell growth inhibition after 48 hrs by sulforhodamine B assay. It counts as functional. Summed up: as §1
In a further series the test system is 786-0. Put plainly: Antiproliferative activity against human 786-0 cells assessed as cell growth inhibition after 48 hrs by sulforhodamine B assay. The series is classed as functional. The note with it: 786-0, 48 h. Summed up: as §1
The next series concerns NCI-H460. As to the kind of experiment: Antiproliferative activity against human NCI-H460 cells assessed as cell growth inhibition after 48 hrs by sulforhodamine B assay. The series is classed as functional. Conditions: NCI-H460, 48 h. The method, boiled down: as §1
A further series has as its system PC-3. Put plainly: Antiproliferative activity against human PC3 cells assessed as cell growth inhibition after 48 hrs by sulforhodamine B assay. It counts as functional. Conditions: PC-3, 48 h. The method, boiled down: as §1
A further series deals with OVCAR-3. Put plainly: Antiproliferative activity against human OVCAR3 cells assessed as cell growth inhibition after 48 hrs by sulforhodamine B assay. The series is classed as functional. Conditions: OVCAR-3, 48 h. The method, boiled down:
as §1

The subject of a further series is HT-29. Put plainly: Antiproliferative activity against human HT-29 cells assessed as cell growth inhibition after 48 hrs by sulforhodamine B assay. The series is classed as functional. Conditions: HT-29, 48 h. Summed up: as §1
The test system of the next series is HaCaT. As to the kind of experiment: Cytotoxicity against human HaCaT cells assessed as cell growth inhibition after 48 hrs by sulforhodamine B assay. The series is classed as cell-based. Summed up:
as §1

A short description of series [1]: Selectivity index, ratio of TGI for human HaCaT cells to TGI for human U251 cells. The series is classed as toxicity. Conditions: HaCaT cells and U251 cells, read-out: Selectivity Index.

As for `C=C(C)[C@@H]1CC=C(Cn2cc(COc3ccc(C4NC(=O)NC(C)=C4C(=O)OCC)cc3OC)nn2)CC1` (some centres not stated), the TGI was 26.7 µM in the series on UACC-62; 11.3 µM with U-251; 82.5 µM with MCF7; more than 100 µM with NCI/ADR-RES; 87.3 µM with 786-0; more than 100 µM with NCI-H460. In addition, the TGI with PC-3 was 54.4 µM; in the series on OVCAR-3, 53.8 µM; in the series on HT-29, more than 100 µM; in the series on HaCaT, 75.76 µM.
For `C=C(C)[C@@H]1CC=C(Cn2cc(COc3ccc(C4NC(=O)NC5=C4C(=O)CC(C)(C)C5)cc3)nn2)CC1` (some centres not stated), the TGI is 29.9 µM in the series on UACC-62; 6.61 µM with U-251; more than 100 µM in the series on MCF7; more than 100 µM in the series with NCI/ADR-RES; 53.2 µM in the series on 786-0; more than 100 µM in the series on NCI-H460. For the same molecule, the TGI with PC-3 is 24 µM; with OVCAR-3 it was 29.3 µM; in the series on HT-29 it was more than 100 µM; with HaCaT it was 436.18 µM. In series [1], the selectivity ratio is 66.
As to `C=C(C)[C@@H]1CC=C(Cn2cc(COc3ccc(C4NC(=O)NC5=C4C(=O)CC(C)(C)C5)cc3OC)nn2)CC1` (some centres not stated), the TGI is 86.2 µM with UACC-62; 44 µM in the series with U-251; 91.9 µM in the series with MCF7; more than 100 µM with NCI/ADR-RES; more than 100 µM in the series on 786-0; more than 100 µM in the series with NCI-H460. Besides, the TGI is more than 100 µM with PC-3, 95 µM in the series on OVCAR-3, more than 100 µM with HT-29 and 71.34 µM with HaCaT.
For the molecule `C=C(C)[C@@H]1CC=C(Cn2cc(COc3ccccc3C3NC(=O)NC(C)=C3C(C)=O)nn2)CC1` (some centres not stated), the TGI is 34.2 µM with UACC-62; 30.2 µM in the series on U-251; 68.7 µM with MCF7; more than 100 µM with NCI/ADR-RES; 80.3 µM in the series with 786-0; 83.1 µM in the series on NCI-H460. Further, the TGI with PC-3 was 62 µM; with OVCAR-3, 34.3 µM; with HT-29, 79.5 µM; with HaCaT it was 29.51 µM.
`C=C(C)[C@@H]1CC=C(Cn2cc(COc3cccc(C4NC(=O)NC(C)=C4C(C)=O)c3)nn2)CC1` (some centres not stated): the TGI in the series on UACC-62 was 31.6 µM; in the series with U-251 it was 30.5 µM; in the series with MCF7, 43 µM; with NCI/ADR-RES, more than 100 µM; in the series with 786-0 it was 44.1 µM; in the series with NCI-H460 it was more than 100 µM. Further, the TGI with PC-3 came out at 49.8 µM; in the series on OVCAR-3, 13.3 µM; in the series on HT-29, 86.2 µM; in the series on HaCaT it was 115.66 µM.
In the case of `C=C(C)[C@@H]1CC=C(Cn2cc(COc3cccc(C4NC(=O)NC(C)=C4C(=O)OCC)c3)nn2)CC1` (some centres not stated), the TGI in the series on UACC-62 is 22.9 µM; with U-251, 12.2 µM; in the series with MCF7 it was 42.5 µM; in the series with NCI/ADR-RES, more than 100 µM; with 786-0, 39.7 µM; in the series with NCI-H460, more than 100 µM. The TGI with PC-3 was more than 100 µM; in the series on OVCAR-3, 18.4 µM; with HT-29, 73.4 µM; in the series on HaCaT, 507.82 µM. In series [1], the selectivity ratio was determined as 41.7.
With `C=C(C)[C@@H]1CC=C(Cn2cc(COc3ccc(C4NC(=O)NC(C)=C4C(=O)OCC)cc3)nn2)CC1` (some centres not stated), the TGI in the series on UACC-62 is 19.2 µM; in the series on U-251 it was 12.4 µM; in the series with MCF7, 43.1 µM; in the series on NCI/ADR-RES it was more than 100 µM; in the series on 786-0, 97.1 µM; with NCI-H460 it was more than 100 µM. For the same molecule, the TGI with PC-3 turned out to be 92.2 µM; in the series on OVCAR-3 it was 6.9 µM; in the series on HT-29 it was 77.1 µM; in the series with HaCaT, 165.69 µM.
Consider `C=C(C)[C@@H]1CC=C(Cn2cc(COc3ccc(C4NC(=O)NC(C)=C4C(C)=O)cc3OC)nn2)CC1` (some centres not stated), for which the TGI was 3.83 µM with UACC-62; 77.9 µM in the series on U-251; 53.3 µM in the series on MCF7; 80.2 µM with NCI/ADR-RES; 88.1 µM in the series on 786-0; more than 100 µM in the series with NCI-H460. Further, the TGI with PC-3 was found to be 85.7 µM; in the series on OVCAR-3, 48 µM; in the series with HT-29, 95 µM; in the series with HaCaT it was 147.92 µM.

By TGI is commonly meant the concentration at which net growth stops.

(Values after ChEMBL document CHEMBL4257545, “Synthesis of novel perillyl-dihydropyrimidinone hybrids designed for antiproliferative activity” (Medchemcomm, 2018).)
